Source: ChEMBL document CHEMBL4385626, “SAR optimization studies on modified salicylamides as a potential treatment for acute myeloid leukemia through inhibition of the CREB pathway” (Bioorg Med Chem Lett, 2019)
Activity calls are given as the source filed them. The calls are words filed in the database; no cut-off is given here.

Tests used:
[1] = Inhibition of KIX-RLucC fused CBP (unknown origin) binding to KID-RLucN fused CREB (unknown origin) transfected in human HEK293 cells preincubated with compound 30 mins before forskolin addition and measured after 90 mins in presence of coelenterazine by split Renilla luciferase complementation assay
KG-1 = assay: Cytotoxicity against human KG1 cells incubated for 3 days by CellTiter-Glo luminescent assay; assay type: functional, cell-based; settings: KG-1, 72 h
Procedure, shortened: (§1)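 CellTiter-Glo viability read-out on leukemia cell lines. IC50 reported as the average of triplicates.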

HL-60 = assay: Cytotoxicity against human HL60 cells incubated for 3 days by CellTiter-Glo luminescent assay; assay type: functional, cell-based; settings: HL-60, 72 h
Procedure, shortened: as §1

NALM-6 = assay: Cytotoxicity against human NALM6 cells incubated for 3 days by CellTiter-Glo luminescent assay; assay type: functional, cell-based; settings: NALM-6, 72 h
Procedure, shortened: as §1

Jurkat = assay: Cytotoxicity against human Jurkat cells incubated for 3 days by CellTiter-Glo luminescent assay; assay type: functional, cell-based; settings: 72 h
Procedure, shortened: as §1

Bone marrow cell = assay: Cytotoxicity against human bone marrow cells incubated for 3 days by CellTiter-Glo luminescent assay; assay type: cell-based; settings: 72 h
[2] = Metabolic stability in mouse liver microsomes assessed as half life in presence of NADPH by LC-MS/MS analysis; assay type: ADME, Microsome
Homo sapiens = species: Homo sapiens; assay: Inhibition of CBP KIX domain (unknown origin) binding to BODIPY-labeled phosphorylated CREB KID domain (unknown origin) interaction pre-incubated for 30 mins by fluorescence polarization assay
Procedure, shortened: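 Fluorescence polarization with BODIPY-labeled phosphorylated CREB KID domain and the CBP KIX domain. Polarization reports the degree of KIX-KID binding.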

[3] = Metabolic stability in human liver microsomes assessed as half life in presence of NADPH by LC-MS/MS analysis; assay type: ADME, Microsome
[4] = Elimination half life in NSG mouse at 2 mg/kg, iv measured after 7 to 150 mins by LC/MS/MS analysis; assay type: ADME, organism-based; settings: in vivo, read-out: beta t1/2 (converted)
Procedure, shortened: (§2)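 Single IV dose of 2 mg/kg to NSG mice (NOD.Cg-Prkdc scid Il2rg tm1Wjl/SzJ), vehicle DMSO/Kolliphor EL/water (3/5/82). Compound levels measured in plasma at various times after injection. PK parameters derived from the plasma time-concentration profiles.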

[5] = Plasma concentration in NSG mouse at 2 mg/kg, iv measured after 7 to 150 mins by LC/MS/MS analysis; assay type: ADME, organism-based; settings: in vivo
Procedure, shortened: as §2

[6] = AUC (0 to t) in NSG mouse at 2 mg/kg, iv measured after 7 to 150 mins by LC/MS/MS analysis; assay type: ADME, organism-based; settings: in vivo
Procedure, shortened: as §2

[7] = Apparent volume of distribution in NSG mouse at 2 mg/kg, iv measured after 7 to 150 mins by LC/MS/MS analysis; assay type: ADME, organism-based; settings: in vivo
Procedure, shortened: as §2

[8] = MRT (0 to infinity) in NSG mouse at 2 mg/kg, iv measured after 7 to 150 mins by LC/MS/MS analysis; assay type: ADME, organism-based; settings: in vivo
Procedure, shortened: as §2

[9] = Volume of distribution at steady state in NSG mouse at 2 mg/kg, iv measured after 7 to 150 mins by LC/MS/MS analysis; assay type: ADME, organism-based; settings: in vivo
Procedure, shortened: as §2

[10] = AUC (0 to infinity) in NSG mouse at 2 mg/kg, iv measured after 7 to 150 mins by LC/MS/MS analysis; assay type: ADME, organism-based; parameters: dose 2 mg/kg, time infinity, route intravenous; settings: in vivo
Procedure, shortened: as §2

Row | Structure (SMILES) | IC50 [1] [nM] | IC50 (KG-1) [nM] | IC50 (HL-60) [nM] | IC50 (NALM-6) [nM] | IC50 (Jurkat) [nM] | further results
1 | COc1ccc(O)c(C(=O)Nc2ccc(C#N)cc2)c1 | > 7000 | > 10000 | > 10000 |  |  | 
2 | N#Cc1ccc(C(=O)Nc2cc3ccccc3cc2O)cc1 | > 7000 | > 10000 | > 10000 |  |  | 
3 | COc1cccc(O)c1C(=O)Nc1ccc(C#N)cc1 | > 7000 | > 10000 | > 10000 |  |  | 
4 | O=C(Nc1cc(C(F)(F)F)cc(C(F)(F)F)c1)c1cc(Br)ccc1O | 1240 | 300 | 290 | 590 | 350 | IC50 (Bone marrow cell): > 10000 nM; half-life [2]: 29.1 min; inhibition (Homo sapiens): Active; half-life [3]: 52 min
5 | O=C(Nc1cc(C(F)(F)F)cc(C(F)(F)F)c1)c1ccc(Cl)cc1O | 2530 | 620 | 200 | 850 | 570 | half-life [2]: 31.8 min; inhibition (Homo sapiens): Active; half-life [3]: 159 min
6 | N#Cc1ccc(NC(=O)c2cc(Br)ccc2O)cc1 | 3030 | 1290 | 620 |  |  | 
7 | O=C(Nc1ccc([N+](=O)[O-])cc1Cl)c1cc(Cl)ccc1O [NICLOSAMIDE] | 1530 | 360 | 300 | 620 | 400 | half-life [4]: 33.6 min; Cp [5]: 0.12 ng/mL; AUC(0-t) [6]: 536 ng·h/mL; Vz [7]: 0.0025 mg/ng/mL; IC50 (Bone marrow cell): > 10000 nM; half-life [2]: 6.6 min; half-life [3]: 21 min; MRT inf [8]: 24.2 min; Vdss [9]: 0.0015 mg/ng/mL; AUC(0-inf) [10]: 536 ng·h/mL
8 | O=C(Nc1ccc(C(F)(F)F)cc1)c1ccc(Cl)cc1O |  | 580 | 630 | 1180 | 670 | 
9 | O=C(Nc1ccc(C(F)(F)F)cc1)c1cc(Br)c(-c2ccccc2)cc1O |  | 400 | 540 | 1000 | 740 | 
10 | O=C(Nc1cc(C(F)(F)F)cc(C(F)(F)F)c1)c1cc(Br)c(F)cc1O |  | 510 | 250 | 950 | 700 | 
11 | N#Cc1ccc(NC(=O)c2ccc3cccnc3c2O)c(F)c1 |  | 3260 | 730 | 370 | 420 | 
12 | N#Cc1ccc(NC(=O)c2ccc(Br)cc2O)c(Cl)c1 |  | 790 | 730 | 1860 | 750 | 
13 | N#Cc1ccc(NC(=O)c2ccc3ccccc3c2)cc1 | > 7000 | > 10000 | > 10000 |  |  | 
14 | N#Cc1ccc(NC(=O)c2cc(Cl)ccc2O)cc1 | 3990 | 1860 | 700 |  |  | 
15 | O=C(Nc1ccc([N+](=O)[O-])cc1)c1cc(F)ccc1O |  | 1100 | 520 | 2080 | 940 | 
16 | O=C(Nc1ccc(Cl)c(C(F)(F)F)c1)c1cc(F)ccc1O |  | 540 | 600 | 970 | 530 | 

Row | Structure (SMILES) | IC50 [1] [nM] | IC50 (KG-1) [nM] | IC50 (HL-60) [nM] | IC50 (NALM-6) [nM] | IC50 (Jurkat) [nM] | further results
17 | O=C(Nc1ccc(C(F)(F)F)c(Cl)c1)c1cc(Cl)ccc1O |  | 450 | 460 | 1220 | 690 | 
18 | O=C(Nc1cc(C(F)(F)F)cc(C(F)(F)F)c1)c1cc(F)ccc1O |  | 470 | 320 | 620 | 500 | 
19 | O=C(Nc1cc(C(F)(F)F)cc(C(F)(F)F)c1)c1cc(Cl)c(-c2ccccc2)cc1O |  | 430 | 790 | 560 | 540 | 
20 | O=C(Nc1ccc(C(F)(F)F)cc1)c1cc(F)ccc1O |  | 1700 | 490 | 2090 | 580 | 
21 | O=C(Nc1ccc(OC(F)(F)F)c(Cl)c1)c1cc(F)ccc1O |  | 370 | 550 | 1000 | 700 | 
22 | O=C(Nc1ccc(C(F)(F)F)cc1)c1cc(Cl)ccc1O |  | 740 | 510 | 1210 | 710 | 
23 | O=C(Nc1cccc(C(F)(F)F)c1)c1cc(F)ccc1O |  | 1010 | 970 | 1800 | 840 | 
24 | Cc1cc(C#N)ccc1NC(=O)c1ccc2cccnc2c1O |  | 3240 | 710 | 230 | 270 | 
25 | O=C(Nc1ccc([N+](=O)[O-])cc1Cl)c1cc(F)ccc1O | 1520 | 490 | 280 | 910 | 530 | 
26 | N#Cc1cc(Cl)ccc1NC(=O)c1ccc2cccnc2c1O |  | 3540 | 790 | 280 | 170 | 
27 | O=C(Nc1ccc(Cl)c(Br)c1)c1cc(Cl)ccc1O |  | 680 | 780 | 3070 | 1350 | 
28 | O=C(Nc1ccc(OC(F)(F)F)c(Cl)c1)c1ccc(C(F)(F)F)cc1O |  | 640 | 380 | 950 | 790 | 
29 | O=C(Nc1ccc(C(F)(F)F)cc1)c1cc(Br)ccc1O |  | 610 | 580 | 1090 | 620 | 
30 | O=C(Nc1cc(F)cc(F)c1)c1ccc2cccnc2c1O |  | 3340 | 510 | 310 | 430 | 
31 | O=C(Nc1cc(C(F)(F)F)cc(C(F)(F)F)c1)c1cc(Cl)ccc1O [IMD-0354] |  | 500 | 160 | 630 | 480 | 
32 | N#Cc1ccc(NC(=O)c2cc3ccccc3cc2O)cc1 | 4030 |  | 1580 |  |  | IC50 (Bone marrow cell): > 10000 nM; half-life [2]: 5.5 min; half-life [3]: 44.9 min
